According to ChEMBL document CHEMBL1154716, “Synthesis of some new S-triazine based chalcones and their derivatives as potent antimicrobial agents” (2010):
≈ marks a conversion by molar mass, not a printed value. Calls of active or inactive are those of the source. The calls are words filed in the database; no cut-off is given here.

Tests used:
Pseudomonas aeruginosa [1] = experiment: Antimicrobial activity against Pseudomonas aeruginosa at 1 umol/spot after 18 hrs by TLC-bioautographic method; format: functional
How it was run: (§1)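 TLC bioautography. Samples are spotted on silica gel TLC plates, then sprayed with bacteria (1.0 × 10^5 cfu/ml) in tryptic soy broth. Plates are incubated 18 h at 37 C and sprayed with 3% aqueous p-iodonitrotetrazolium violet. After a further 3 h, growth is stopped with 70% EtOH. White zones on a pink background are scored as inhibition-zone diameter with standard errors.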

Staphylococcus aureus [2] = experiment: Antimicrobial activity against Staphylococcus aureus at 1 umol/disk after 24 hrs by disk diffusion assay; format: functional
How it was run: (§2)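 Disc diffusion on 4 mm filter discs. Bacteria are grown overnight in LB at 28 C, then adjusted in saline to 1.0 × 10^5 cfu/ml. The suspension is mixed into top agar over peptone agar plates. Plates are incubated 24 h at 28 C, and growth-inhibition zone diameter is measured. Streptomycin and ampicillin controls are applied from a 1 mg/ml stock. Tests are done in duplicate.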

Micrococcus flavus [3] = experiment: Antimicrobial activity against Micrococcus flavus after 24 hrs by microdilution technique; format: functional
How it was run: (§3)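 Broth microdilution in LB medium. Inoculum is 1.0 × 10^4 cfu per well, from a saline-adjusted suspension of 1.0 × 10^5 cfu/ml. Compounds are dissolved in DMSO. Incubated 24 h at 28 C. MIC is the lowest concentration with no visible growth under a binocular microscope. MBC is read by subculture into fresh broth for 72 h, with no growth taken as 99.5% kill. OD is read at 655 nm.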

Listeria monocytogenes [4] = experiment: Antimicrobial activity against Listeria monocytogenes after 24 hrs by microdilution technique; format: functional; how it was run: as §3
Bacillus cereus [5] = experiment: Antimicrobial activity against Bacillus cereus at 1 umol/disk after 24 hrs by disk diffusion assay; format: functional; how it was run: as §2
Enterobacter cloacae [6] = experiment: Antimicrobial activity against Enterobacter cloacae at 10 ug/disk after 24 hrs by disk diffusion assay; format: functional; how it was run: as §2
Micrococcus flavus [7] = experiment: Antimicrobial activity against Micrococcus flavus at 1 umol/spot after 18 hrs by TLC-bioautographic method; format: functional; how it was run: as §1
Staphylococcus aureus [8] = experiment: Antimicrobial activity against Staphylococcus aureus at 10 ug/disk after 24 hrs by disk diffusion assay; format: functional; how it was run: as §2
Pseudomonas aeruginosa [9] = experiment: Antimicrobial activity against Pseudomonas aeruginosa at 1 umol/disk after 24 hrs by disk diffusion assay; format: functional; how it was run: as §2
Escherichia coli [10] = experiment: Antimicrobial activity against Escherichia coli at 10 ug/disk after 24 hrs by disk diffusion assay; format: functional; how it was run: as §2
Escherichia coli [11] = experiment: Antimicrobial activity against Escherichia coli at 1 umol/disk after 24 hrs by disk diffusion assay; format: functional; how it was run: as §2
Bacillus cereus [12] = experiment: Antimicrobial activity against Bacillus cereus at 1 umol/spot after 18 hrs by TLC-bioautographic method; format: functional; how it was run: as §1
Salmonella typhimurium [13] = experiment: Antimicrobial activity against Salmonella Typhimurium after 24 hrs by microdilution technique; format: functional, Salmonella enterica subsp. enterica serovar Typhimurium; conditions: Salmonella enterica; how it was run: as §3
Salmonella typhimurium [14] = experiment: Antimicrobial activity against Salmonella Typhimurium at 1 umol/disk after 24 hrs by disk diffusion assay; format: functional, organism-based; conditions: Salmonella enterica subsp. enterica serovar Typhimurium; how it was run: as §2
Salmonella typhimurium [15] = experiment: Antimicrobial activity against Salmonella Typhimurium at 1 umol/spot after 18 hrs by TLC-bioautographic method; format: functional, Salmonella enterica subsp. enterica serovar Typhimurium; how it was run: as §1
Salmonella typhimurium [16] = experiment: Antimicrobial activity against Salmonella Typhimurium at 10 ug/disk after 24 hrs by disk diffusion assay; format: functional, organism-based; conditions: Salmonella enterica subsp. enterica serovar Typhimurium; how it was run: as §2
Listeria monocytogenes [17] = experiment: Antimicrobial activity against Listeria monocytogenes at 1 umol/disk after 24 hrs by disk diffusion assay; format: functional; how it was run: as §2
Bacillus cereus [18] = experiment: Antimicrobial activity against Bacillus cereus at 10 ug/disk after 24 hrs by disk diffusion assay; format: functional; how it was run: as §2
Listeria monocytogenes [19] = experiment: Antimicrobial activity against Listeria monocytogenes at 1 umol/spot after 18 hrs by TLC-bioautographic method; format: functional; how it was run: as §1
Escherichia coli [20] = experiment: Antimicrobial activity against Escherichia coli at 1 umol/spot after 18 hrs by TLC-bioautographic method; format: functional; how it was run: as §1
Staphylococcus aureus [21] = experiment: Antimicrobial activity against Staphylococcus aureus at 1 umol/spot after 18 hrs by TLC-bioautographic method; format: functional; how it was run: as §1
Staphylococcus aureus [22] = experiment: Antimicrobial activity against Staphylococcus aureus after 24 hrs by microdilution technique; format: functional; how it was run: as §3
Pseudomonas aeruginosa [23] = experiment: Antimicrobial activity against Pseudomonas aeruginosa at 10 ug/disk after 24 hrs by disk diffusion assay; format: functional; how it was run: as §2
Pseudomonas aeruginosa [24] = experiment: Antimicrobial activity against Pseudomonas aeruginosa after 24 hrs by microdilution technique; format: functional; how it was run: as §3
Enterobacter cloacae [25] = experiment: Antimicrobial activity against Enterobacter cloacae at 1 umol/disk after 24 hrs by disk diffusion assay; format: functional; how it was run: as §2
Micrococcus flavus [26] = experiment: Antimicrobial activity against Micrococcus flavus at 1 umol/disk after 24 hrs by disk diffusion assay; format: functional; how it was run: as §2
Bacillus cereus [27] = experiment: Antimicrobial activity against Bacillus cereus after 24 hrs by microdilution technique; format: functional; how it was run: as §3
Enterobacter cloacae [28] = experiment: Antimicrobial activity against Enterobacter cloacae after 24 hrs by microdilution technique; format: functional; how it was run: as §3
Listeria monocytogenes [29] = experiment: Antimicrobial activity against Listeria monocytogenes at 10 ug/disk after 24 hrs by disk diffusion assay; format: functional; how it was run: as §2
Enterobacter cloacae [30] = experiment: Antimicrobial activity against Enterobacter cloacae at 1 umol/spot after 18 hrs by TLC-bioautographic method; format: functional; how it was run: as §1
Micrococcus flavus [31] = experiment: Antimicrobial activity against Micrococcus flavus at 10 ug/disk after 24 hrs by disk diffusion assay; format: functional; conditions: for zone of inhibition at 10 µg/disc: read-out: IZ; how it was run: as §2
Escherichia coli [32] = experiment: Antimicrobial activity against Escherichia coli after 24 hrs by microdilution technique; format: functional; how it was run: as §3

SMILES	inhibition zone (IZ) (Pseudomonas aeruginosa [1])	inhibition zone (IZ) (Staphylococcus aureus [2])	MBC (Micrococcus flavus [3])	MIC (Micrococcus flavus [3])	MBC (Listeria monocytogenes [4])	MIC (Listeria monocytogenes [4])	inhibition zone (IZ) (Bacillus cereus [5])	inhibition zone (IZ) (Enterobacter cloacae [6])	inhibition zone (IZ) (Micrococcus flavus [7])	inhibition zone (IZ) (Staphylococcus aureus [8])	inhibition zone (IZ) (Pseudomonas aeruginosa [9])	inhibition zone (IZ) (Escherichia coli [10])	inhibition zone (IZ) (Escherichia coli [11])	inhibition zone (IZ) (Bacillus cereus [12])	MBC (Salmonella typhimurium [13])	MIC (Salmonella typhimurium [13])	inhibition zone (IZ) (Salmonella typhimurium [14])	inhibition zone (IZ) (Salmonella typhimurium [16])	inhibition zone (IZ) (Listeria monocytogenes [17])	inhibition zone (IZ) (Bacillus cereus [18])	other results
N#Cc1c(-c2cccs2)cc(-c2ccc(Nc3nc(Nc4ccccc4)nc(Nc4ccccc4)n3)cc2)nc1N	inactive	inactive	90 µM (≈ 49.8 µg/mL)	45 µM (≈ 24.9 µg/mL)	360 µM (≈ 199 µg/mL)	180 µM (≈ 99.7 µg/mL)	inactive	inactive	0.08 millimeter	inactive	inactive	inactive	inactive	inactive	90 µM (≈ 49.8 µg/mL)	45 µM (≈ 24.9 µg/mL)	inactive	inactive	inactive	inactive	inhibition zone (IZ) (Salmonella typhimurium [15]): 0.07 millimeter; inhibition zone (IZ) (Listeria monocytogenes [19]): 0.09 millimeter; inhibition zone (IZ) (Escherichia coli [20]): 0.06 millimeter; inhibition zone (IZ) (Staphylococcus aureus [21]): inactive; MBC (Staphylococcus aureus [22]): 180 µM (≈ 99.7 µg/mL); MIC (Staphylococcus aureus [22]): 90 µM (≈ 49.8 µg/mL); inhibition zone (IZ) (Pseudomonas aeruginosa [23]): inactive; MBC (Pseudomonas aeruginosa [24]): 180 µM (≈ 99.7 µg/mL); MIC (Pseudomonas aeruginosa [24]): 90 µM (≈ 49.8 µg/mL); inhibition zone (IZ) (Enterobacter cloacae [25]): inactive; inhibition zone (IZ) (Micrococcus flavus [26]): 0.04 millimeter; MBC (Bacillus cereus [27]): 90 µM (≈ 49.8 µg/mL); MIC (Bacillus cereus [27]): 45 µM (≈ 24.9 µg/mL); MBC (Enterobacter cloacae [28]): 180 µM (≈ 99.7 µg/mL); MIC (Enterobacter cloacae [28]): 90 µM (≈ 49.8 µg/mL); inhibition zone (IZ) (Listeria monocytogenes [29]): inactive; inhibition zone (IZ) (Enterobacter cloacae [30]): 0.08 millimeter; zone of inhibition at 10 µg/disc (Micrococcus flavus [31]): 7 mm; MBC (Escherichia coli [32]): 90 µM (≈ 49.8 µg/mL); MIC (Escherichia coli [32]): 45 µM (≈ 24.9 µg/mL)
O=C(/C=C/c1ccc(Cl)cc1)c1ccc(Nc2nc(Nc3ccccc3)nc(Nc3ccccc3)n2)cc1	inactive	inactive	386 µM (≈ 200 µg/mL)	193 µM (≈ 100 µg/mL)	772 µM (≈ 401 µg/mL)	386 µM (≈ 200 µg/mL)	inactive	inactive	0.07 millimeter	inactive	inactive	inactive	inactive	inactive	772 µM (≈ 401 µg/mL)	386 µM (≈ 200 µg/mL)	inactive	inactive	inactive	inactive	inhibition zone (IZ) (Salmonella typhimurium [15]): 0.09 millimeter; inhibition zone (IZ) (Listeria monocytogenes [19]): 0.07 millimeter; inhibition zone (IZ) (Escherichia coli [20]): inactive; inhibition zone (IZ) (Staphylococcus aureus [21]): inactive; MBC (Staphylococcus aureus [22]): 772 µM (≈ 401 µg/mL); MIC (Staphylococcus aureus [22]): 386 µM (≈ 200 µg/mL); inhibition zone (IZ) (Pseudomonas aeruginosa [23]): inactive; MBC (Pseudomonas aeruginosa [24]): 772 µM (≈ 401 µg/mL); MIC (Pseudomonas aeruginosa [24]): 386 µM (≈ 200 µg/mL); inhibition zone (IZ) (Enterobacter cloacae [25]): inactive; inhibition zone (IZ) (Micrococcus flavus [26]): inactive; MBC (Bacillus cereus [27]): 386 µM (≈ 200 µg/mL); MIC (Bacillus cereus [27]): 193 µM (≈ 100 µg/mL); MBC (Enterobacter cloacae [28]): 386 µM (≈ 200 µg/mL); MIC (Enterobacter cloacae [28]): 193 µM (≈ 100 µg/mL); inhibition zone (IZ) (Listeria monocytogenes [29]): inactive; inhibition zone (IZ) (Enterobacter cloacae [30]): 0.08 millimeter; inhibition zone (IZ) (Micrococcus flavus [31]): inactive; MBC (Escherichia coli [32]): 772 µM (≈ 401 µg/mL); MIC (Escherichia coli [32]): 772 µM (≈ 401 µg/mL)
COc1ccccc1-c1cc(-c2ccc(Nc3nc(Nc4ccccc4)nc(Nc4ccccc4)n3)cc2)nc(N)n1	inactive	inactive	181 µM (≈ 100 µg/mL)	90.5 µM (≈ 50.1 µg/mL)	724 µM (≈ 401 µg/mL)	724 µM (≈ 401 µg/mL)	inactive	inactive	0.06 millimeter	inactive	inactive	inactive	inactive	inactive	362 µM (≈ 200 µg/mL)	181 µM (≈ 100 µg/mL)	inactive	inactive	inactive	inactive	inhibition zone (IZ) (Salmonella typhimurium [15]; Salmonella enterica subsp. enterica serovar Typhimurium): inactive; inhibition zone (IZ) (Listeria monocytogenes [19]): 0.09 millimeter; inhibition zone (IZ) (Escherichia coli [20]): inactive; inhibition zone (IZ) (Staphylococcus aureus [21]): 0.03 millimeter; MBC (Staphylococcus aureus [22]): 181 µM (≈ 100 µg/mL); MIC (Staphylococcus aureus [22]): 90.5 µM (≈ 50.1 µg/mL); inhibition zone (IZ) (Pseudomonas aeruginosa [23]): inactive; MBC (Pseudomonas aeruginosa [24]): 362 µM (≈ 200 µg/mL); MIC (Pseudomonas aeruginosa [24]): 181 µM (≈ 100 µg/mL); inhibition zone (IZ) (Enterobacter cloacae [25]): inactive; inhibition zone (IZ) (Micrococcus flavus [26]): 0.03 millimeter; MBC (Bacillus cereus [27]): 181 µM (≈ 100 µg/mL); MIC (Bacillus cereus [27]): 90.5 µM (≈ 50.1 µg/mL); MBC (Enterobacter cloacae [28]): 362 µM (≈ 200 µg/mL); MIC (Enterobacter cloacae [28]): 181 µM (≈ 100 µg/mL); inhibition zone (IZ) (Listeria monocytogenes [29]): inactive; inhibition zone (IZ) (Enterobacter cloacae [30]): inactive; zone of inhibition at 10 µg/disc (Micrococcus flavus [31]): 6 mm; MBC (Escherichia coli [32]): 362 µM (≈ 200 µg/mL); MIC (Escherichia coli [32]): 181 µM (≈ 100 µg/mL)
